Key:
[1] = Drug level in human liver microsomes treated with 8-Chloro-2-(3-methoxy-d3-phenyl)-2,5-dihydro-3H-pyrazolo[4,3-c]quinolin-3-one after 60 mins by LC-MS analysis; type: ADME; conditions: 1 h
[2] = Drug level in mouse liver microsomes treated with 8-Chloro-2-(3-methoxy-d3-phenyl)-2,5-dihydro-3H-pyrazolo[4,3-c]quinolin-3-one after 60 mins by LC-MS analysis; type: ADME; conditions: 1 h
[3] = Cmax in Wistar rat brain at 10 mg/kg, ip administered as single dose measured at 5 to 720 mins post dose by HPLC-MS/MS analysis; type: ADME, organism-based; design: dose 10 mg/kg, route intraperitoneal
Procedure, shortened: (§1)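 Male Wistar rats (250-350 g) given a single 10 mg/kg i.p. dose of a 5 mg/ml suspension in 85% distilled water, 14% propylene glycol, 1% Tween 80. Three rats per time point (5, 20, 60, 180, 720 min). Blood and brain were collected after sacrifice. Drug was recovered by solid phase extraction and quantified by HPLC-MS/MS.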

[4] = Drug metabolism in human liver microsomes assessed as CYP450 mediated-O-demethylated 2-(6-hydroxy-3-pyridyl)-7-(trideuteriomethoxy)-5H-pyrazolo[4,3-c]quinolin-3-one metabolite formation after 60 mins by LC-MS analysis; type: ADME; conditions: 1 h
Procedure, shortened: (§2)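 The 60-min samples from the human or mouse liver microsome incubations (10 µM compound, 0.5 mg/mL protein, NADPH regenerating system, 37 °C, pH 7.4) were run on LC-MS in SIM mode with dual ESI/APCI ionization. The method was calibrated to each component's retention time and mass, and the peak intensities of the parent and O-demethylated metabolites were measured.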

[5] = Tmax in Wistar rat plasma at 10 mg/kg, ip administered as single dose by HPLC-MS/MS analysis; type: ADME, organism-based
Procedure, shortened: (§3)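 Male Wistar rats (250–350 g) received a single i.p. dose of 10 mg/kg as a 5 mg/ml suspension in 85% water, 14% propylene glycol and 1% Tween 80. Three rats per time point were sacrificed at 5, 20, 60, 180 and 720 min for plasma and brain. Samples were cleaned up by solid-phase extraction and quantified by HPLC-MS/MS.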

[6] = AUC (0 to 12 hrs) in Wistar rat plasma at 10 mg/kg, ip administered as single dose by HPLC-MS/MS analysis; type: ADME, organism-based; design: time < 12 hr, dose 10 mg/kg, route intraperitoneal
[7] = Terminal elimination half-life in Wistar rat brain at 10 mg/kg, ip administered as single dose by HPLC-MS/MS analysis; type: ADME, organism-based; conditions: read-out: beta t1/2 (converted); procedure, shortened: as §3
[8] = Drug metabolism in human liver microsomes assessed as CYP450 mediated-O-demethylated 7-hydroxy-2-(6-hydroxypyridin-3-yl)-2H-pyrazolo[4,3-c]quinolin-3(5H)-one metabolite formation after 60 mins by LC-MS analysis; type: ADME; conditions: 1 h; procedure, shortened: as §2
HEK-293T = experiment: Cytotoxicity against HEK293T cells assessed as reduction in cell viability up to 400 uM after 48 hrs by CellTiter-Glo assay; type: cell-based; conditions: human
Procedure, shortened: (§4)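 HEK293T and HepG2 cells grown in high-glucose DMEM with non-essential amino acids, 10 mM HEPES, penicillin/streptomycin and 10% heat-inactivated FBS. Cells were harvested with trypsin and plated; compound was pin-transferred 3 h later. Incubation was 48 h, then CellTiter-Glo luminescence was read. Controls were DMSO (negative) and a cytotoxic aminoketone (positive). Quadruplicates, three independent runs, normalized to controls, nonlinear regression.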

[9] = molecular target: Voltage-gated inwardly rectifying potassium channel KCNH2 (Homo sapiens, UniProt Q12809); experiment: Displacement of [3H]-dofetilide from human ERG expressed in HEK cell membranes at >10 uM after 60 to 90 mins by scintillation counting
Sequence of Voltage-gated inwardly rectifying potassium channel KCNH2 (Q12809 whole entry): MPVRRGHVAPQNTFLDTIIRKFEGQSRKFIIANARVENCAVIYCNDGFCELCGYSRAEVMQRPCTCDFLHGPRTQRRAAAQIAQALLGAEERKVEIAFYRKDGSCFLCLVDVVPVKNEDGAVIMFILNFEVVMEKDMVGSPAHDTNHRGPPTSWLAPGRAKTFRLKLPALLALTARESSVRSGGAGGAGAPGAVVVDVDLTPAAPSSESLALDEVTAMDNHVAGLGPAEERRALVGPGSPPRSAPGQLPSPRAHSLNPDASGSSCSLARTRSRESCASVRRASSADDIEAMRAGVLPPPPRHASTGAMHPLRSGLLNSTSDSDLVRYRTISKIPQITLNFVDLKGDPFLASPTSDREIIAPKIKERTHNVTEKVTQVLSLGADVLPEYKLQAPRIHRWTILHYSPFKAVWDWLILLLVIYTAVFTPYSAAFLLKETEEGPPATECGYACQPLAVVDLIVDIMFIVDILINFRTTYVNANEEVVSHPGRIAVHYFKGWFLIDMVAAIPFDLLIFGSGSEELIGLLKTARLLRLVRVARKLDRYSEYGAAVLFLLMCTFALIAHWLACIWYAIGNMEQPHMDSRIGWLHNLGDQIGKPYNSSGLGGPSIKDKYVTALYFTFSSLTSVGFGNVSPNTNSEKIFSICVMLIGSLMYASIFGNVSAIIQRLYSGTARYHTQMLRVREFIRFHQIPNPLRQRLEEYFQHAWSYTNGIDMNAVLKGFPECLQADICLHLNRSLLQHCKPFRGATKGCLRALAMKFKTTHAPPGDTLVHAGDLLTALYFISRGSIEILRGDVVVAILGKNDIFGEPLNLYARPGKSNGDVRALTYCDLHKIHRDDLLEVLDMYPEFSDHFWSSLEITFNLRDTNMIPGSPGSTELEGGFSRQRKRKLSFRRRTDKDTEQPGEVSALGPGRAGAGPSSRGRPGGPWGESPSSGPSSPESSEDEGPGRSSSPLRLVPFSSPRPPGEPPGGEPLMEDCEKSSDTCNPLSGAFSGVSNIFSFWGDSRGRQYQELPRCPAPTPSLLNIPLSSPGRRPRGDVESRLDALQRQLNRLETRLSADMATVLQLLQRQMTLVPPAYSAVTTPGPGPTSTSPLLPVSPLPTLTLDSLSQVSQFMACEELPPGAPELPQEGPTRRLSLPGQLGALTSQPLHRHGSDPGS

[10] = Terminal elimination half-life in Wistar rat plasma at 10 mg/kg, ip administered as single dose by HPLC-MS/MS analysis; type: ADME, organism-based; conditions: read-out: beta t1/2 (converted); procedure, shortened: as §3
[11] = Drug metabolism in mouse liver microsomes assessed as CYP450 mediated-O-demethylated 7-hydroxy-2-(6-methoxypyridin-3-yl)-2H-pyrazolo[4,3-c]quinolin-3(5H)-one metabolite formation after 60 mins by LC-MS analysis; type: ADME; conditions: 1 h; procedure, shortened: as §2
[12] = Cmax in Wistar rat plasma at 10 mg/kg, ip administered as single dose measured at 5 to 720 mins post dose by HPLC-MS/MS analysis; type: ADME, organism-based; design: dose 10 mg/kg, route intraperitoneal; procedure, shortened: as §1
HepG2 = experiment: Cytotoxicity against human HepG2 cells assessed as reduction in cell viability up to 400 uM after 48 hrs by CellTiter-Glo assay; type: cell-based; conditions: hepg2, 48 h; procedure, shortened: as §4
[13] = Drug metabolism in mouse liver microsomes assessed as CYP450 mediated-O-demethylated 7-hydroxy-2-(6-hydroxypyridin-3-yl)-2H-pyrazolo[4,3-c]quinolin-3(5H)-one metabolite formation after 60 mins by LC-MS analysis; type: ADME; conditions: 1 h; procedure, shortened: as §2
[14] = Metabolic stability in mouse liver microsomes assessed as parent compound remaining at 10 uM after 60 mins by LC-MS analysis; type: ADME, microsome; conditions: read-out: Stability
Procedure, shortened: (§5)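 The 60 min samples of the microsomal incubation (10 μM compound, human or mouse liver microsomes at 0.5 mg/mL, NADPH regenerating system, 37 °C) were analysed by LC-MS. Detection used SIM mode with dual ESI/APCI ionization, calibrated to the retention times and masses of the parent and its O-demethylated metabolites. Peak intensities were measured.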

[15] = Drug metabolism in mouse liver microsomes assessed as CYP450 mediated-O-demethylated 2-(6-hydroxy-3-pyridyl)-7-(trideuteriomethoxy)-5H-pyrazolo[4,3-c]quinolin-3-one metabolite formation after 60 mins by LC-MS analysis; type: ADME; conditions: 1 h; procedure, shortened: as §2
[16] = Tmax in Wistar rat brain at 10 mg/kg, ip administered as single dose by HPLC-MS/MS analysis; type: ADME, organism-based; procedure, shortened: as §3
Mus musculus [17] = experiment: Neurotoxicity in Swiss Webster mouse assessed as induction of motor impairment at 40 mg/kg administered via oral gavage measured after 10 to 60 mins by rotarod method; type: toxicity, organism-based; conditions: in vivo
Procedure, shortened: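 Female mice were given a single oral gavage dose of 40 mg/kg, either in 50% PBS/40% propylene glycol/10% DMSO or, for poorly soluble compounds, in 2% polyethylene glycol plus 2.5% hydroxymethyl cellulose. Rotarod performance was tested 10, 30 and 60 min after dosing, with diazepam 5 mg/kg as positive control.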

[18] = Drug metabolism in human liver microsomes assessed as CYP450 mediated-O-demethylated 7-hydroxy-2-(6-methoxypyridin-3-yl)-2H-pyrazolo[4,3-c]quinolin-3(5H)-one metabolite formation after 60 mins by LC-MS analysis; type: ADME; conditions: 1 h; procedure, shortened: as §2
[19] = Metabolic stability in human liver microsomes assessed as parent compound remaining at 10 uM after 60 mins by LC-MS analysis; type: ADME, microsome; conditions: read-out: Stability; procedure, shortened: as §5
Brain = experiment: AUC (0 to 12 hrs) in Wistar rat brain at 10 mg/kg, ip administered as single dose by HPLC-MS/MS analysis; type: ADME, organism-based; design: dose 10 mg/kg, time < 12 hr, route intraperitoneal; conditions: in vivo
Liver = experiment: Half life in mouse liver microsomes at 10 uM by LC-MS/MS analysis; type: ADME, microsome
Procedure, shortened: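 Compound at 10 μM final was preincubated 5 min at 37 °C with NADPH regenerating system in phosphate buffer, pH 7.4. Human or mouse liver microsomes (0.5 mg/mL protein) were added to start the reaction. Samples were taken at 0 (no microsomes) and 10–60 min and measured by LC-MS/MS against an internal standard. Half-life = 0.693/k, with k the slope of ln peak-area ratio versus time. Three experiments, each in duplicate.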

[20] = Drug metabolism in human liver microsomes assessed as CYP450 mediated-O-demethylated 7-bromo-2-(4-hydroxyphenyl)-2H-pyrazolo[4,3-c]quinolin-3(5H)-one metabolite formation after 60 mins by LC-MS analysis; type: ADME; conditions: 1 h; procedure, shortened: as §2
[21] = Drug metabolism in mouse liver microsomes assessed as CYP450 mediated-O-demethylated 7-bromo-2-(4-hydroxyphenyl)-2H-pyrazolo[4,3-c]quinolin-3(5H)-one metabolite formation after 60 mins by LC-MS analysis; type: ADME; conditions: 1 h; procedure, shortened: as §2
[22] = Ratio of brain AUC (0 to t) to plasma AUC (0 to t), Kp of the compound in Wistar rat at 10 mg/kg, ip administered as single dose by HPLC-MS/MS analysis; type: ADME, organism-based
Rattus norvegicus [23] = experiment: Toxicity in Wistar rat assessed as peripheral ring distance at 10 mg/kg, ip administered for 45 mins by cued water-maze method (reference value: 67.44 +/- 4.60%); type: organism-based; conditions: in vivo, 0.75 h
Rattus norvegicus [24] = experiment: Toxicity in Wistar rat assessed as total distance traveled at 10 mg/kg, ip administered for 45 mins by cued water-maze method (reference value: 8.04 +/- 1.16 meter); type: organism-based; conditions: in vivo, 0.75 h
Rattus norvegicus [25] = experiment: Toxicity in Wistar rat assessed as average swim speed at 10 mg/kg, ip administered for 45 mins by cued water-maze apparatus method (reference value: 0.21 +/- 0.01 meter/s); type: organism-based; conditions: in vivo, 0.75 h
Rattus norvegicus [26] = experiment: Toxicity in Wistar rat assessed as closed arm entries at 10 mg/kg, ip administered for 45 mins measured for 5 min by elevated plus maze apparatus method (reference value: 3.63 +/- 0.42); type: organism-based; conditions: in vivo
Mus musculus [27] = experiment: Neurotoxicity in Swiss Webster mouse assessed as induction of motor impairment at 60 mg/kg administered via oral gavage measured after 10 to 60 mins by rotarod method; type: toxicity, organism-based; conditions: in vivo
Rattus norvegicus [28] = experiment: Toxicity in Wistar rat assessed as grip strength by measuring peak force of pull necessary to overcome strength of animal's grip at 10 mg/kg, ip (reference value: 2.79 +/- 0.16 kg/kg); type: organism-based; conditions: in vivo
Rattus norvegicus [29] = experiment: Hyperlocomotor activity in Wistar rat assessed as total distance travelled at 10 mg/kg, ip after 60 mins; type: ADME, organism-based; conditions: in vivo, 1 h
Rattus norvegicus [30] = experiment: Toxicity in Wistar rat assessed as open arm entries at 10 mg/kg, ip administered for 45 mins measured for 5 min by elevated plus maze apparatus method (reference value: 23.07 +/- 5.47%); type: organism-based; conditions: in vivo
Rattus norvegicus [31] = experiment: Toxicity in Wistar rat assessed as total distance traveled at 10 mg/kg, ip administered for 45 mins measured for 5 min by elevated plus maze method (reference value: 6.71 +/- 0.56 meter); type: organism-based; conditions: in vivo

Row | SMILES | Cmax [3] [ng/g] | Tmax [5] [h] | AUC(0-t) at 12 h [6] [ng·h/mL] | half-life [7] [h] | Activity (HEK-293T) | inhibition (INH) [9] | half-life [10] [h] | Cmax [12] [ng/mL] | Activity (HepG2) | remaining at 1 h, 10 µM [14] [%] | Tmax [16] [h] | Activity (Mus musculus [17]) | remaining at 1 h, 10 µM [19] [%] | AUC (Brain) [ng·h/g] | t1/2 (Liver) [h] | also measured
1 | O=c1c2c[nH]c3ccc(Cl)cc3c-2nn1-c1cccc(O)c1 |  |  |  |  |  |  |  |  |  |  |  |  |  |  |  | Drug metabolism [1]: Metabolite_Detected; Drug metabolism [2]: Metabolite_Detected
2 | [2H]C([2H])([2H])Oc1ccc2c3nn(-c4ccc(OC)nc4)c(=O)c-3c[nH]c2c1 | 215 | 1 | 6020 | 9.07 | Non-Toxic | Not Active | 18 | 1250 | Non-Toxic | 91.4 | 1.67 | Non-Toxic | 92.3 | 1502.14 |  | Drug metabolism [4]: Metabolite_Detected; Drug metabolism [8]: Metabolite_Detected; Drug metabolism [11]: Metabolite_Detected; Drug metabolism [13]: Metabolite_Detected; Drug metabolism [15]: Metabolite_Detected; Drug metabolism [18]: Metabolite_Detected
3 | [2H]C([2H])([2H])Oc1ccc(-n2nc3c4ccc(Br)cc4[nH]cc-3c2=O)cc1 |  |  |  |  | Non-Toxic | Not Active |  |  | Non-Toxic | 73.8 |  | Non-Toxic | 81.5 |  | 2.3 | Drug metabolism [20]: Metabolite_Detected; Drug metabolism [21]: Metabolite_Detected
4 | [2H]C([2H])([2H])Oc1ccccc1-n1nc2c3cc(Cl)ccc3[nH]cc-2c1=O | 65.6 | 0.78 | 1800 | 5.54 | Non-Toxic | Not Active | 3.66 | 434 | Non-Toxic | 94.9 | 0.78 |  | 94.8 | 269.03 | 16.6 | Kp [22]: 0.15; Activity (Rattus norvegicus [23]): 69.34%; Activity (Rattus norvegicus [24]): 9.93 m; Activity (Rattus norvegicus [25]): 0.22 meter/s; Activity (Rattus norvegicus [26]): 3.5; Activity (Mus musculus [27]): Non-Toxic; Activity (Rattus norvegicus [28]): 2.66 kg/kg; Activity (Rattus norvegicus [29]): Non-Toxic; Activity (Rattus norvegicus [30]): 20.6%; Activity (Rattus norvegicus [31]): 6.14 m

— ChEMBL document CHEMBL4033790, “Design and Synthesis of Novel Deuterated Ligands Functionally Selective for the γ-Aminobutyric Acid Type A Receptor (GABAAR) α6 Subtype with Improved Metabolic Stability and Enhanced Bioavailability” (J Med Chem, 2018)
